Experimental findings from PubChem BioAssay AID651740 (Broad Institute, 2012) are described below.

Molecules are shown by their SMILES. Screen size: about 5,600 compounds; about 1,200 (21%) were called active. About 3% were inconclusive and are not listed. Not all results are given here. Values without a mark were called inactive.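 How the source made its calls: active means mean inhibition above about 95%, with at least 55% of replicates also reaching it (limit read from the data); inconclusive means meets just one of the two conditions; inactive means meets neither condition.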

This assay in a line: inhibitors of intracellular T. cruzi replication, confirmation, NIH3T3 host cells, beta-gal parasites, cherry-pick, set 2 (AID 651740).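 Further: plate controls were neutral control median for no effect and positive control median for full effect.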 Particulars: T. cruzi beta-gal in NIH3T3, GalScreen luminescence, 90 h; at 2.09 µM; active compounds read high. Put shortly:
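System: T. cruzi Tulahuen C4 (beta-gal) in NIH/3T3 cells; Amount: 5,000 fibroblasts/well; Schedule: host attachment 3 h, co-culture ≥90 h, lysis 60 min; Signal: GalScreen luminescence (substrate 1:25 in Buffer B) after cell lysis; Buffer or medium: DMEM, 2% FBS, 1% PSG.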
For the compound `C[C@@H]1CN([C@H](C)CO)S(=O)(=O)c2ccc(C#C[C@@H](C)O)cc2O[C@@H]1CN(C)Cc1ccc(-c2ccccc2)cc1`, the inhibition was 96.9% (active).
Regarding `N#C[C@@H]1[C@@H](c2ccc(/C=C/c3ccccc3)cc2)[C@@H](CO)N1C(=O)C1CC1`, the inhibition is 68.6%.
In the case of `C[C@@H]1CCCCO[C@@H](CN(C)CC2CC2)[C@H](C)CN([C@H](C)CO)C(=O)c2cc(NC(=O)C3CCCCC3)ccc2O1`, the inhibition is 89.3%.
As for `CCCN(C)C[C@@H]1Oc2cc(C#Cc3ccc(F)cc3)ccc2S(=O)(=O)N([C@H](C)CO)C[C@H]1C`, the inhibition is 68.9%.
With `C[C@H]1CN([C@@H](C)CO)S(=O)(=O)c2ccc(C#Cc3cccc(F)c3)cc2O[C@@H]1CN(C)S(=O)(=O)c1cn(C)cn1`, the inhibition was 24.7%.
Regarding `C[C@@H]1CCCCO[C@H](CN(C)C(=O)NC2CCCCC2)[C@H](C)CN([C@H](C)CO)C(=O)c2cc(NS(=O)(=O)c3ccc(Cl)cc3)ccc2O1`, the inhibition is 50.5%.
`O=C(NCC1CCCCC1)[C@H]1[C@H](CO)[C@H]2Cn3c(cccc3=O)[C@H]2N1C(=O)CC1CC1`: the inhibition was 30.6%.
For `OC[C@@H]1[C@H](c2ccc(C#CC3CC3)cc2)[C@@H]2CN(CCC(F)(F)F)CCCCN12` the value was 78.6%; for `Cc1ccc(S(=O)(=O)N2C[C@@H](O)COC[C@@H]3O[C@H](CC(=O)NCc4ccc(Cl)c(Cl)c4)CC[C@H]32)cc1`, 50.2%.
Regarding `CCCC#Cc1ccc([C@@H]2[C@@H](C#N)N(C(=O)C3CCCC3)[C@@H]2CO)cc1`, the inhibition was 73.2%.
For `C[C@@H]1CCCCO[C@@H](CN(C)Cc2ccccc2)[C@H](C)CN([C@H](C)CO)C(=O)c2cc(NC(=O)Nc3cccc4ccccc34)ccc2O1` the value was 110% (active).
Regarding `CC(=O)N(C)C[C@@H]1[C@@H](c2ccc(-c3ccccc3F)cc2)[C@@H](CO)N1C(C)=O`, the inhibition was 26.5%.
For the compound `C[C@H](CO)N1C[C@H](C)[C@H](CN(C)Cc2ccc(-c3ccccc3)cc2)Oc2ccc(NC(=O)Nc3ccc(F)cc3)cc2CC1=O`, the inhibition was 83.3%.
As to `O=C(C1CCC1)N1CCCCN2[C@H](CO)[C@H](c3ccc(-c4cccc(F)c4)cc3)[C@@H]2C1`, the inhibition is 62%.
The result for `C[C@H](CO)N1C[C@H](C)[C@H](CN(C)Cc2ccc(C(F)(F)F)cc2)Oc2ccc(NS(=O)(=O)c3ccc(Cl)cc3)cc2C1=O` reads 74%; that for `C[C@@H]1CN([C@H](C)CO)C(=O)c2cccc(NC(=O)c3ccc(-c4nccs4)cc3)c2O[C@@H]1CN(C)C(=O)Nc1ccc(C(F)(F)F)cc1`, 53%; that for `CS(=O)(=O)N1[C@@H](C#N)[C@H](c2ccc(C#CC3CCCCC3)cc2)[C@@H]1CO`, 35.7%.
In the case of `C[C@H](CO)N1C[C@H](C)[C@H](CN(C)Cc2ccncc2)Oc2cc(-c3ccncc3)ccc2S1(=O)=O`, the inhibition was 90.6%.
The result for `CN(C)C(=O)c1ccc(-c2ccc3c(c2)[C@H]2[C@H](CCN2C(=O)c2ccc4c(c2)OCO4)[C@H](CO)N3)cc1` reads 72.2%; that for `CC(C)(O)C#Cc1ccc([C@@H]2[C@H](CO)N3CCCCN(C(=O)c4cccc(F)c4)C[C@@H]23)cc1`, -0.041%.
For `O=C(Nc1ccc2c(c1)[C@@H]1C[C@H](CC(=O)N3CCOCC3)O[C@@H](CO)[C@@H]1O2)c1ccc2c(c1)OCO2`, the inhibition is 6.38%.
In the case of `C[C@@H]1CCCCO[C@@H](CN(C)Cc2ccc3c(c2)OCO3)[C@@H](C)CN([C@@H](C)CO)C(=O)c2cc(NC(=O)Nc3ccccc3)ccc2O1`, the inhibition was 84.4%.
For `COc1ccc(S(=O)(=O)Nc2ccc3c(c2)C(=O)N([C@H](C)CO)C[C@H](C)[C@H](CN(C)Cc2ccc(C(F)(F)F)cc2)O3)cc1` the value was 85.4%; for `O=C(CN1CCOCC1)N1CCCCN2[C@@H](CO)[C@H](c3ccc(-c4ccccc4)cc3)[C@@H]2C1`, 36.1%; for `C[C@@H]1CN([C@@H](C)CO)C(=O)c2cc(NC(=O)C3CCCCC3)ccc2O[C@@H](C)CCCCO[C@H]1CN(C)Cc1ccncc1`, 78%.
Consider `COc1cccc(C#Cc2ccc([C@@H]3[C@H](C#N)N[C@H]3CO)cc2)c1`, for which the inhibition is 97.1% (active).
Consider `Cc1ccc(S(=O)(=O)N(C)C[C@@H]2Oc3ncc(-c4cc5ccccc5o4)cc3C(=O)N([C@H](C)CO)C[C@@H]2C)cc1`, for which the inhibition was 43%.
Take `C[C@H](CO)N1C[C@H](C)[C@@H](CN(C)S(=O)(=O)c2ccc(F)cc2)Oc2cc(C3=CCCC3)ccc2S1(=O)=O`: the inhibition is 78.5%.
The result for `CC(=O)N1CC[C@@H]2[C@H](CO)Nc3ccc(C#Cc4ccccc4F)cc3[C@@H]21` reads 14.9%; that for `C[C@H](CO)N1C[C@H](C)[C@H](CN(C)Cc2cccnc2)Oc2cc(C#CC3CCCC3)ccc2S1(=O)=O`, 82.9%.
For `COc1ccc(S(=O)(=O)Nc2ccc3c(c2)C(=O)N([C@@H](C)CO)C[C@H](C)[C@@H](CN(C)Cc2ccc(C(F)(F)F)cc2)O3)cc1` the value was 58.4%; for `COc1ccc(NC(=O)N2CC[C@@H]3[C@@H](CO)N(C)c4ccc(-c5cccc(F)c5)cc4[C@@H]32)cc1`, 106% (active); for `C[C@@H]1CN([C@H](C)CO)C(=O)Cc2cc(NC(=O)c3ccncc3)ccc2O[C@H]1CN(C)Cc1ccc(-c2ccccc2)cc1`, 48.9%.
The result for `C[C@@H]1CN([C@@H](C)CO)C(=O)CCCn2cc(nn2)CO[C@@H]1CN(C)S(=O)(=O)c1ccccc1F` reads 34.3%; that for `COc1ccc(S(=O)(=O)N(C)C[C@H]2OCCCC[C@H](C)Oc3ccc(NS(=O)(=O)c4ccc(F)cc4)cc3C(=O)N([C@@H](C)CO)C[C@@H]2C)cc1`, 54%.
Take `OC[C@@H]1Nc2ccc(-c3cccc(F)c3)cc2[C@H]2[C@@H]1CCN2Cc1ccncc1`: the inhibition was 55.6%.
On to `CCCNC(=O)N1[C@@H]2c3cccc(=O)n3C[C@H]1[C@H](CO)[C@H]2C(=O)NCC(F)(F)F`, for which the inhibition was 23.3%.
The result for `COc1ccc(C#Cc2ccc([C@@H]3[C@@H](CO)N4CCCCN(C(=O)c5ccncc5)C[C@@H]34)cc2)cc1` reads 30%.
With `O=C(c1ccncc1)N1CCCCN2[C@H](CO)[C@H](c3ccc(-c4ccccc4)cc3)[C@H]2C1`, the inhibition was 68.8%.
Consider `N#C[C@@H]1[C@@H](c2ccc(C#Cc3cccc(F)c3)cc2)[C@@H](CO)N1C(=O)C1CCC1`, for which the inhibition is 62.2%.
On to `C[C@@H]1CCCCO[C@H](CN(C)Cc2ccc(C(F)(F)F)cc2)[C@H](C)CN([C@H](C)CO)C(=O)c2cc(NC(=O)Nc3ccc(F)cc3)ccc2O1`, for which the inhibition is 117% (active).
`O=C(CN1CCOCC1)N1CCCCN2[C@@H](CO)[C@H](c3ccc(/C=C/c4ccccc4)cc3)[C@@H]2C1`: the inhibition is 25.9%.
For `CC(=O)N1[C@H](CNC(=O)C2CC2)[C@@H](c2ccc(-c3cccc(F)c3)cc2)[C@@H]1CO` the value was -2.15%.
`C[C@@H]1CN([C@H](C)CO)C(=O)c2cc(NS(=O)(=O)c3ccc(Cl)cc3)ccc2O[C@@H](C)CCCCO[C@H]1CN(C)Cc1ccccc1`: the inhibition is 94.6%.
Consider `Cc1ccc(S(=O)(=O)Nc2ccc3c(c2)C(=O)N([C@H](C)CO)C[C@H](C)[C@H](CN(C)C(=O)Nc2ccc(F)cc2)OCCCC[C@H](C)O3)cc1`, for which the inhibition is 71.2%.
Take `C[C@H](CO)N1C[C@H](C)[C@H](CN(C)Cc2ccc(C(F)(F)F)cc2)OCCCC[C@H](C)Oc2ccc(NS(=O)(=O)c3ccc(Cl)cc3)cc2C1=O`: the inhibition was 104% (active).
For `COc1cccc(S(=O)(=O)N2CCCCN3[C@H](C2)[C@H](c2ccc(C#CC(C)C)cc2)[C@@H]3CO)c1` the value was 103% (active); for `Cc1ccc(-c2cnc3c(c2)C(=O)N([C@@H](C)CO)C[C@@H](C)[C@H](CN(C)Cc2ccccc2F)O3)cc1`, 72.1%; for `CNC[C@@H]1Oc2cc(C#CCC3CCCC3)ccc2S(=O)(=O)N([C@H](C)CO)C[C@H]1C`, 31.6%.
Regarding `C[C@@H]1CN([C@@H](C)CO)S(=O)(=O)c2ccc(C#Cc3ccccc3)cc2O[C@@H]1CN(C)C(=O)Nc1ccccc1`, the inhibition was 99.8% (active).
Regarding `O=C(Nc1ccc(-c2ccccc2)cc1)[C@H]1[C@H](CO)[C@H]2Cn3c(cccc3=O)[C@H]2N1CC1CC1`, the inhibition was 33.8%.
With `COc1ccc(S(=O)(=O)N2CCCCN3[C@H](C2)[C@H](c2ccc(C#CCC(C)C)cc2)[C@@H]3CO)cc1`, the inhibition is 109% (active).
On to `Cc1ccc(S(=O)(=O)N(C)C[C@@H]2OCCCC[C@@H](C)Oc3ccc(NS(=O)(=O)c4ccc(F)cc4)cc3C(=O)N([C@H](C)CO)C[C@H]2C)cc1`, for which the inhibition is 76.8%.
For `C[C@@H]1CCCCO[C@H](CN(C)Cc2ccccc2)[C@H](C)CN([C@H](C)CO)C(=O)c2cc(NS(=O)(=O)c3ccc(Cl)cc3)ccc2O1`, the inhibition was 107% (active).
The result for `C[C@H](CO)N1C[C@H](C)[C@@H](CN(C)Cc2ccc(C(F)(F)F)cc2)OCCCC[C@H](C)Oc2ccc(NC(=O)C3CCCCC3)cc2C1=O` reads 106% (active); that for `C[C@@H]1CN([C@@H](C)CO)S(=O)(=O)c2ccc(/C=C/c3ccccc3)cc2O[C@H]1CN(C)Cc1ccccc1`, 106% (active).
Consider `C[C@@H]1CCCCO[C@@H](CN(C)Cc2ccc(C(F)(F)F)cc2)[C@@H](C)CN([C@H](C)CO)C(=O)c2cc(NC(=O)Nc3ccccc3)ccc2O1`, for which the inhibition is 64.3%.
Consider `CCC(=O)N1CCCCN2[C@H](C1)[C@@H](c1ccc(/C=C/c3ccccc3)cc1)[C@@H]2CO`, for which the inhibition was 62.7%.
